Assay results from ChEMBL document CHEMBL1124668, “Solid-phase synthesis of 16 potent (selective and nonselective) in vivo antagonists of oxytocin” (J Med Chem, 1989).
Starred links: 1 amine or outer side, 2 acyl side, 3 side chain; linkers in the order of their positions; H or OH if unused. Positions of bridges follow the written chain, without caps; N, C: chain ends. Non-standard residues stand in square brackets, D forms with d. Residues, ends and D or L forms follow the SMILES beside them. X1 = O=C(CC1(S[*:2])CCCCC1)[*:1]; Orn = NCCC[C@H](N)C(=O)O

Experiments:
[1] = system: Rattus norvegicus; assay: Antidiuretic activity in rats as intravenous dose required for reduction of 2x agonist response to equal 1x effect in hydrated rats under ethanol anesthesia; Weak partial agonist/antagonist
[2] = system: Rattus norvegicus; assay: In vivo inhibition of estrogen induced changes in interuterine pressure in rats.; assay type: functional
Procedure, shortened: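 Rats pretreated with estrogen, under urethane anesthesia; antagonist given iv; read-out is change in integrated intrauterine pressure; agonist synthetic oxytocin. Effective dose (nmol/kg) is the dose that cuts the response to 2X units of agonist to the response to 1X unit, interpolated on a semilog scale from doses above and below it. pA2 is derived assuming a 67 mL/kg distribution volume.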

[3] = system: Rattus norvegicus; assay: Antivasopressor activity in vivo in phenoxybenzamine pre-treated rats.; assay type: functional
Procedure, shortened: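 Rats pretreated with phenoxybenzamine, under urethane anesthesia; antagonist given iv; agonist USP Posterior Pituitary Reference Standard; read-out is pressor response. Effective dose (nmol/kg) is the dose that cuts the response to 2X units of agonist to that of 1X unit, interpolated semilogarithmically from bracketing doses. pA2 assumes a 67 mL/kg distribution volume. SEM is given where there are ≥4 independent estimates.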

[4] = organism: Rattus norvegicus; assay: Antidiuretic activity in rat; assay type: functional, Urine
[5] = organism: Rattus norvegicus; assay: Antidiuretic activity in rats; assay type: functional, Urine
[6] = system: Rattus norvegicus; assay: Antidiuretic activity in rats as intravenous dose required for reduction of 2x agonist response to equal 1x effect in estrogen pretreated rats; Weak partial agonist/antagonist; assay type: functional; settings: Urine
[7] = system: Rattus norvegicus; assay: Antidiuretic activity in rats as intravenous dose required for reduction of 2x agonist response to equal 1x effect in estrogen pretreated rats; assay type: functional, Urine
[8] = system: Rattus norvegicus; assay: In vivo antidiuretic activity as intravenous antagonist dose in estrogen pretreated rats; Weak partial agonist/antagonist; assay type: functional, organism-based; settings: Urine

Structure (SMILES)	ED [2] [nM/kg]	ED [3] [nM/kg]	further results
CC[C@H](C)[C@@H]1NC(=O)[C@H](Cc2ccc(OC)cc2)NC(=O)CC2(CCCCC2)SSC[C@@H](C(=O)N2CCC[C@H]2C(=O)N[C@@H](CCCN)C(=O)O)NC(=O)[C@H](CC(N)=O)NC(=O)[C@H]([C@@H](C)O)NC1=O (Y(Me)ITNCP[Orn]-OH; linker N-5 via X1)	1.3	23	ED [1]: ~300 nM/kg
CC[C@H](C)[C@@H]1NC(=O)C(Cc2ccc(OC)cc2)NC(=O)CC(C)(C)SSC[C@@H](C(=O)N2CCC[C@H]2C(=O)N[C@@H](CCCN=C(N)N)C(=O)NCC(N)=O)NC(=O)[C@H](CC(N)=O)NC(=O)[C@H](C(C)C)NC1=O (stereo in doubt)	1.9	0.23	Activity [4]: 1.6 mg
CC[C@H](C)[C@@H]1NC(=O)[C@H](Cc2ccc(OC)cc2)NC(=O)CC2(CCCCC2)SSC[C@@H](C(=O)N2CCC[C@H]2C(=O)N[C@@H](CCCN)C(N)=O)NC(=O)[C@H](CC(N)=O)NC(=O)[C@H]([C@@H](C)O)NC1=O (Y(Me)ITNCP[Orn]-NH2; linker N-5 via X1)	1.7	7.3	ED [1]: ~100 nM/kg
CC[C@H](C)[C@@H]1NC(=O)C(Cc2ccc(OC)cc2)NC(=O)CC2(CCCCC2)SSC[C@@H](C(=O)N2CCC[C@H]2C(=O)N[C@@H](CCCCN)C(=O)NCC(N)=O)NC(=O)[C@H](CC(N)=O)NC(=O)[C@H](CCC(N)=O)NC1=O (stereo in doubt)	4.6	1.5	Activity [4]: ~0.003 mg
CC[C@H](C)[C@@H]1NC(=O)C(Cc2ccc(OC)cc2)NC(=O)CC2(CCCCC2)SSC[C@@H](C(=O)N2CCC[C@H]2C(=O)N[C@@H](CCCN=C(N)N)C(=O)NCC(N)=O)NC(=O)[C@H](CC(N)=O)NC(=O)[C@H](CCC(N)=O)NC1=O (stereo in doubt)	1.1	0.64	Activity [5]: ~0.03 mg
CC[C@H](C)[C@H]1NC(=O)[C@@H](Cc2ccc(OC)cc2)NC(=O)CC2(CCCCC2)SSC[C@H](C(=O)N2CCC[C@H]2C(=O)N[C@@H](CCCN)C(=O)N[C@H](C)C(N)=O)NC(=O)[C@@H](CC(N)=O)NC(=O)[C@H]([C@H](C)O)NC1=O			ED [6]: Partial agonist
CC[C@H](C)[C@@H]1NC(=O)C(Cc2ccc(OC)cc2)NC(=O)CC(C)(C)SSC[C@@H](C(=O)N2CCC[C@H]2C(=O)N[C@@H](CCCN=C(N)N)C(=O)NCC(N)=O)NC(=O)[C@H](CC(N)=O)NC(=O)[C@H](CCC(N)=O)NC1=O (stereo in doubt)	2.2	0.25	Activity [4]: ~1.6 mg
COc1ccc(C[C@H]2NC(=O)CC3(CCCCC3)SSC[C@@H](C(=O)N3CCC[C@H]3C(=O)N[C@@H](CCCN=C(N)N)C(=O)NCC(N)=O)NC(=O)[C@H](CC(N)=O)NC(=O)[C@H](CCC(N)=O)NC(=O)[C@H](Cc3ccccc3)NC2=O)cc1	1.3	0.36	ED [7]: 7.3 nM/kg
CC[C@H](C)[C@H]1NC(=O)[C@@H](Cc2ccc(OC)cc2)NC(=O)CC2(CCCCC2)SSC[C@H](C(=O)N2CCC[C@H]2C(=O)N[C@@H](CCCN)C(=O)N[C@H](CCCN=C(N)N)C(N)=O)NC(=O)[C@@H](CC(N)=O)NC(=O)[C@H]([C@H](C)O)NC1=O			Activity [8]: Partial agonist
CC[C@H](C)[C@@H]1NC(=O)[C@@H](Cc2ccc(OC)cc2)NC(=O)CC2(CCCCC2)SSC[C@@H](C(=O)N2CCC[C@H]2C(=O)N[C@@H](CCCN=C(N)N)C(=O)NCC(N)=O)NC(=O)[C@H](CC(N)=O)NC(=O)[C@H](C(C)C)NC1=O	2.4	1.1	ED [7]: 9.4 nM/kg
CCOc1ccc(C[C@H]2NC(=O)CC3(CCCCC3)SSC[C@@H](C(=O)N3CCC[C@H]3C(=O)N[C@@H](CCCNC(N)=O)C(=O)NCC(N)=O)NC(=O)[C@H](CC(N)=O)NC(=O)[C@H](C(C)C)NC(=O)[C@H](Cc3ccccc3)NC2=O)cc1	1.8	0.81	ED [7]: 23 nM/kg
